{"source": "ChEMBL document CHEMBL4414601", "about": "(J Med Chem, 2019)", "key": {"[1]": {"target": "Calcium-dependent protein kinase 1 (Plasmodium falciparum, UniProt P62344)", "sequence (P62344 whole entry)": "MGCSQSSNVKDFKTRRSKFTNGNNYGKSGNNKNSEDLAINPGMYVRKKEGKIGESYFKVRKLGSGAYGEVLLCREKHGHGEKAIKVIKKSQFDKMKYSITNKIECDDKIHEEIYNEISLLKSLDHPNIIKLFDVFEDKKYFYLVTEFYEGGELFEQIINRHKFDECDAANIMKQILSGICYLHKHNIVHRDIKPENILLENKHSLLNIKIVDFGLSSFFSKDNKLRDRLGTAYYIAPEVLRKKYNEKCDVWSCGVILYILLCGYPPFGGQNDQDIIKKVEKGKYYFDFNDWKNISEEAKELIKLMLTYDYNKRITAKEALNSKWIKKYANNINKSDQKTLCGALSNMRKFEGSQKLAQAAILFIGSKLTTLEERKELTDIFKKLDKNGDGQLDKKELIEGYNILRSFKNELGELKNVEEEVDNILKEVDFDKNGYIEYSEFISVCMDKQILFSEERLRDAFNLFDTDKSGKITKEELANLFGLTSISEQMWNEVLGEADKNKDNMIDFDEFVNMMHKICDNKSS", "assay": "Binding affinity to CDPK1 in Plasmodium falciparum 3D7 blood stage extract incubated for 1 hr by kinobeads based pull down assay", "conditions": "read-out: Kd(app)", "outline": "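Chemoproteomic competition used kinobeads or Sepharose beads derivatized with ligand at 1 mM. Free compound was tested at six concentrations between 0.08 and 20 μM, in two independent experiments. Proteins were SP3-digested, TMT 10-plex labelled and measured by LC-MS/MS. IC50s came from competition curves, and apparent Kd was corrected for protein depletion by the beads.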"}, "[2]": {"target": "T1, Amine oxidase [flavin-containing] A (Homo sapiens, UniProt P21397)", "T1 sequence (P21397 whole entry)": "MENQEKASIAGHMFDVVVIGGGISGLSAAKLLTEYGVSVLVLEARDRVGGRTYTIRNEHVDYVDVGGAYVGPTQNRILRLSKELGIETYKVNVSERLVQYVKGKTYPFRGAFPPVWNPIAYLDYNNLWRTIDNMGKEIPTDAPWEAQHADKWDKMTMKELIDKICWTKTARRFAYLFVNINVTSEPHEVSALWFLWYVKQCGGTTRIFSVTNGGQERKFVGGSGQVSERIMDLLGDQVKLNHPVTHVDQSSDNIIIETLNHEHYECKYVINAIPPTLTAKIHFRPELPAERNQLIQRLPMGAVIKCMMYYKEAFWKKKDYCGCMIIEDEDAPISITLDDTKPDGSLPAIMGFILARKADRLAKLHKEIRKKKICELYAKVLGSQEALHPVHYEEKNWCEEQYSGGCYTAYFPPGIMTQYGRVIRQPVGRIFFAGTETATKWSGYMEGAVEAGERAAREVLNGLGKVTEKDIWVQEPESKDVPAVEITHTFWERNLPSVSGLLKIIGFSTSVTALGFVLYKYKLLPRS", "assay": "Inhibition of human MAO-A"}}}
{"compound": "Cc1cc(Nc2nccc(-c3sc(C4CCNCC4)nc3-c3ccc(F)cc3)n2)ccn1", "values": [{"measurement": "Kd", "setting": "[1]", "result": 0.05, "unit": "µM"}, {"measurement": "IC50", "setting": "[2]", "result": "> 100", "unit": "µM"}]}
